This note sets out measurements from ChEMBL document CHEMBL1123582, “Substituted 2-(2-hydroxyphenyl)benzimidazoles as potential agents for the control of periodontal diseases” (1987).

Experiment [1] has as its system Aggregatibacter actinomycetemcomitans. Description: Evaluated for the in vitro minimum bactericidal concentration (MBC) against periopathogenic Actinobacillus actinomycetemcommitans bacteria; NE means not effective. The experiment is classed as functional, organism-based. Put shortly: (§1)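 Tube dilution test against A. actinomycetemcomitans Y4, kept in Trypticase Soy Broth with excess CaCO3. Compound stocks of 1 mg/100 μL EtOH or Me2SO were diluted at least 100-fold into 3-fold series in Bacto Anaerobe broth. Each tube got 50 μL of log-phase inoculum at 10⁸ cfu/mL and was incubated at 37 °C under anaerobic 5% CO2/10% H2/85% Ar. Values are μg/mL, consistent across triplicates.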

Experiment [2] has as its system Actinomyces viscosus. The experiment can be described thus: Evaluated for the in vitro minimum bactericidal concentration (MBC) against periopathogenic Actinomycetes viscosus bacteria. The experiment is classed as functional. Put shortly: (§2)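 Tested against A. viscosus M100-2000, maintained in Trypticase Soy Broth with excess CaCO3, by tube dilution. EtOH or Me2SO stocks (1 mg/100 μL) were diluted at least 100-fold into 3-fold dilution series in Bacto Anaerobe broth. Tubes were seeded with 50 μL of 10⁸ cfu/mL log-phase culture and held at 37 °C in an anaerobic chamber (5% CO2, 10% H2, 85% Ar). Values are in μg/mL, consistent in triplicate.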

The subject of experiment [3] is Porphyromonas gingivalis. The experiment can be described thus: Evaluated for the in vitro minimum bactericidal concentration (MBC) against periopathogenic Bacteroides gingivalis bacteria. The experiment is classed as functional. Put shortly:
(§3)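 B. gingivalis 381, maintained in Trypticase Soy Broth plus excess CaCO3, was assayed by tube dilution. Stocks of 1 mg/100 μL in EtOH or Me2SO were diluted 100-fold or more to give 3-fold dilutions in Bacto Anaerobe broth. Inoculum was 50 μL of log-phase culture at 10⁸ cfu/mL, with incubation at 37 °C anaerobically (5% CO2/10% H2/85% Ar). Concentrations are μg/mL, consistent for triplicate assays.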

Experiment [4] relates to Aggregatibacter actinomycetemcomitans. The experiment can be described thus: Evaluated for the in vitro minimum bactericidal concentration (MBC) against periopathogenic Actinobacillus actinomycetemcommitans bacteria. The experiment is classed as functional. The gist of the method:
as §1

The subject of experiment [5] is Actinomyces viscosus. The experiment can be described thus: Evaluated for the in vitro minimum bactericidal concentration (MBC) against periopathogenic Actinomycetes viscosus bacteria; NE means not effective. The experiment is classed as functional, organism-based. Put shortly: as §2
In experiment [6] the test system is Porphyromonas gingivalis. The experiment can be described thus: Evaluated for the in vitro minimum bactericidal concentration (MBC) against periopathogenic Bacteroides gingivalis bacteria; NE means not effective. The experiment is classed as functional, organism-based. Put shortly:
as §3

The test system of experiment [7] is Actinomyces viscosus. Description: Evaluated for the in vitro minimum bactericidal concentration (MBC) against periopathogenic Actinomycetes viscosus bacteria. The experiment is classed as functional. The gist of the method:
as §2

In experiment [8] the test system is Actinomyces viscosus. The experiment can be described thus: Evaluated for the in vitro minimum bactericidal concentration (MBC) against periopathogenic Actinomycetes viscosus bacteria;NE means not effective. The experiment is classed as functional, organism-based. The gist of the method:
as §2

Converted amounts (≈) assume the structure as drawn. The source made the active and inactive calls. The rule behind the calls is not given here.

For `CCCCCCCC(=O)c1ccc(O)c(-c2nc3cc(C(F)(F)F)ccc3[nH]2)c1`, the MBC entry in experiment [1] was “inactive”. Also, the MBC in experiment [2] and in experiment [3] was 0.5 µg/mL (≈ 1.24 µM) each time.

Regarding `Cc1ccc2[nH]c(-c3ccccc3O)nc2c1`, the MBC in experiment [4] and in experiment [3] was 1 µg/mL (≈ 4.46 µM) throughout. Also, the MBC result in experiment [5] was “inactive”.

As to `CCCCCCCCC(=O)c1ccc(O)c(-c2nc3cc([N+](=O)[O-])ccc3[nH]2)c1`, the MBC result in experiment [1], in experiment [5] and in experiment [6] was “inactive” each time.

`CCCCCCC(=O)c1ccc(O)c(-c2nc3cc(C(F)(F)F)ccc3[nH]2)c1`: the MBC entry in experiment [1] is “inactive”. For the same molecule, the MBC in experiment [2] turned out to be 0.5 µg/mL (≈ 1.28 µM); in experiment [3], 0.05 µg/mL (≈ 0.128 µM).

With `CCCCCCCCC(=O)c1ccc(O)c(-c2nc3cc(Cl)ccc3[nH]2)c1`, the MBC result in experiment [1], in experiment [5] and in experiment [6] was “inactive” each time.

Regarding `CN(C)[C@@H]1C(O)=C(C(N)=O)C(=O)[C@@]2(O)C(O)=C3C(=O)c4c(O)cccc4[C@@](C)(O)[C@H]3C[C@@H]12` [TETRACYCLINE], the MBC stood at 0.5 µg/mL (≈ 1.13 µM) in experiment [4], 0.5 µg/mL (≈ 1.13 µM) in experiment [2] and 0.05 µg/mL (≈ 0.113 µM) in experiment [3].

As to `CCCCCCCCC(=O)c1ccc(O)c(-c2nc3cc(C)ccc3[nH]2)c1`, in experiment [1], the MBC result was “inactive”. In experiment [2], this molecule displayed an MBC of 10 µg/mL (≈ 27.4 µM).

Take `CCCCC(=O)c1ccc(O)c(-c2nc3cc(C(F)(F)F)ccc3[nH]2)c1`: the MBC in experiment [7] and in experiment [3] was 0.5 µg/mL (≈ 1.38 µM) in each case. In addition, the MBC result in experiment [1] was “inactive”.

Consider `CCCCCC(=O)c1ccc(O)c(-c2nc3cc(C(F)(F)F)ccc3[nH]2)c1`, for which, in experiment [1], the MBC result is “inactive”. The MBC in experiment [2] was 0.5 µg/mL (≈ 1.33 µM); in experiment [3] it was 0.1 µg/mL (≈ 0.266 µM).

Consider `CCCCCCCCCC(=O)c1ccc(O)c(-c2nc3cc(C(F)(F)F)ccc3[nH]2)c1`, for which the MBC result in experiment [1], in experiment [5] and in experiment [6] was “inactive” throughout.

Take `Oc1c(Br)cc(Br)cc1-c1nc2cc(C(F)(F)F)ccc2[nH]1`: the results for the MBC in experiment [4], in experiment [2] and in experiment [3] were 1 µg/mL (≈ 2.29 µM), 0.1 µg/mL (≈ 0.229 µM) and 0.05 µg/mL (≈ 0.115 µM), respectively.

Consider `Oc1c(Br)cc(Br)cc1-c1nc2cc(Cl)ccc2[nH]1`, for which the MBC in experiment [4] came to 5 µg/mL (≈ 12.4 µM); in experiment [2] it was 0.5 µg/mL (≈ 1.24 µM); in experiment [3] it was 0.05 µg/mL (≈ 0.124 µM).

Turning to `CCCC(=O)c1ccc(O)c(-c2nc3cc(C(F)(F)F)ccc3[nH]2)c1`, the figures for the MBC in experiment [4], in experiment [2] and in experiment [3] were 5 µg/mL (≈ 14.4 µM), 0.5 µg/mL (≈ 1.44 µM) and 0.05 µg/mL (≈ 0.144 µM), respectively.

Turning to `N=C(NCCCCCCNC(=N)NC(=N)Nc1ccc(Cl)cc1)NC(=N)Nc1ccc(Cl)cc1` [CHLORHEXIDINE], the MBC in experiment [4] was found to be 0.5 µg/mL (≈ 0.989 µM); in experiment [2], 0.5 µg/mL (≈ 0.989 µM); in experiment [3], 0.05 µg/mL (≈ 0.0989 µM).

On to `CCCCCCCC(=O)c1ccc(O)c(-c2nc3cc(Cl)ccc3[nH]2)c1`, for which the MBC entry in experiment [5] was “inactive”.

Turning to `O=C(Nc1ccc(Br)cc1)c1cc(Br)cc(Br)c1O` [TRIBROMSALAN], the MBC in experiment [4] worked out at 0.5 µg/mL (≈ 1.11 µM); in experiment [2], 1 µg/mL (≈ 2.22 µM); in experiment [3] it was 0.05 µg/mL (≈ 0.111 µM).

Regarding `CCCCCCC(=O)c1ccc(O)c(-c2nc3cc(Cl)ccc3[nH]2)c1`, the MBC entry in experiment [1], in experiment [5] and in experiment [6] was “inactive” throughout.

For `CCCCCCCCC(=O)c1ccc(O)c(-c2nc3cc(C(F)(F)F)ccc3[nH]2)c1`, the MBC in experiment [2] was 0.5 µg/mL (≈ 1.19 µM); in experiment [3], 0.1 µg/mL (≈ 0.239 µM).

For `Oc1ccccc1-c1nc2cc(C(F)(F)F)ccc2[nH]1`, the MBC result in experiment [1] and in experiment [8] was “inactive” in each case. In experiment [3], this molecule had an MBC of 50 µg/mL (≈ 180 µM).

With `CCCCCCC(=O)c1ccc(O)c(-c2nc3cc(C)ccc3[nH]2)c1`, the MBC entry in experiment [1], in experiment [5] and in experiment [6] was “inactive” throughout.
